Tests used:
Acetylcholinesterase = target: T1, Acetylcholinesterase (Mus musculus, UniProt P21836); experiment: Inhibition of mouse brain AChE after 1 hr by modified Ellman's colorimetric method
T1 sequence (P21836 whole entry): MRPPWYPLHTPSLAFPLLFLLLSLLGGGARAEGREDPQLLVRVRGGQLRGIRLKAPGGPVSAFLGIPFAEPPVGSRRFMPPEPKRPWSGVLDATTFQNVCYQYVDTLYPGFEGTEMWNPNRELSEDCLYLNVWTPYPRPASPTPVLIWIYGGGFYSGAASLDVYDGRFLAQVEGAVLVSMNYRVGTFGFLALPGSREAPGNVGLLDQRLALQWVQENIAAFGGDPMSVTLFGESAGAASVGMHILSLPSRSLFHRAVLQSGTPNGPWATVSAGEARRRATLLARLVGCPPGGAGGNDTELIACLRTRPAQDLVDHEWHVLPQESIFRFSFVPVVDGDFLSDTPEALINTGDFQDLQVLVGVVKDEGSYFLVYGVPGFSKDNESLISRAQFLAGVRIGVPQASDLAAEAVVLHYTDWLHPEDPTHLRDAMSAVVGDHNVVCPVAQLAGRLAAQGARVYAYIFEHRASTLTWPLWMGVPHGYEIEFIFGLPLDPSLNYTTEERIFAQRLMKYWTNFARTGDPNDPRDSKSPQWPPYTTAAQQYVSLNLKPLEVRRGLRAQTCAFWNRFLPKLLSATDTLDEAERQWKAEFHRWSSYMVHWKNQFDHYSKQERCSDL
Summary of the method: (§1)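 Enzyme from mouse brain extract. Compounds preincubated with enzyme 1 h at 37 °C, then acetylthiocholine plus DTNB added. Absorbance read at 415 nm at 2 min intervals. Activity expressed as percent of DMSO solvent control. Seven concentrations tested. IC50 from nonlinear regression of sigmoidal dose–response, accepted only if r² ≥ 0.95. Mean of at least four independent measurements.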

Cholinesterase = Cholinesterase (Mus musculus, UniProt Q03311); experiment: Inhibition of mouse serum BChE after 1 hr by modified Ellman's colorimetric method
Summary of the method: as §1, with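 “serum” for “brain”, “butyrylthiocholine” for “acetylthiocholine”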

Cholinesterase, sequence (Q03311 whole entry): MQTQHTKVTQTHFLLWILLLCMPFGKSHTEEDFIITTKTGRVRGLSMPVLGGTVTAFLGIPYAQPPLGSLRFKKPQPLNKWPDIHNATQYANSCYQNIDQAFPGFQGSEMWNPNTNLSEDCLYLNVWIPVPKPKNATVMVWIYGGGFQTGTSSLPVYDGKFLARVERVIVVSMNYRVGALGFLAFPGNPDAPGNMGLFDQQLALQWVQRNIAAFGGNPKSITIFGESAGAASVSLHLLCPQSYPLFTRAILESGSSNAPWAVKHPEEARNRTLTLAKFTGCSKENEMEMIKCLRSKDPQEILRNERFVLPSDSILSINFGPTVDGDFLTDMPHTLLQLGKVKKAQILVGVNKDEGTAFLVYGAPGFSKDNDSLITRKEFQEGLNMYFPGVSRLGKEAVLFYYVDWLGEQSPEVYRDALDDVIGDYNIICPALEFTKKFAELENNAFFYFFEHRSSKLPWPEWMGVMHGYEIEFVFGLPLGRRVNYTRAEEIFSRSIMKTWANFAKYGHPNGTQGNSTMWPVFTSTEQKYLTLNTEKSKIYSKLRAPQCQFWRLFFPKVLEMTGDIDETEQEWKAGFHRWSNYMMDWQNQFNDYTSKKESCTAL

SMILES	IC50 (Acetylcholinesterase) [nM]	IC50 (Cholinesterase) [nM]
COc1ccc(NC(=O)Oc2ccc3c(c2)[C@]2(C)CCN(CCc4ccccc4)[C@@H]2N3C)cc1	33000	83
CN1c2ccc(OC(=O)Nc3ccc4c(c3)OCO4)cc2[C@]2(C)CCN(CCc3ccccc3)[C@H]12	1900	100
COc1ccc(NC(=O)Oc2ccc3c(c2)[C@]2(C)CCN(CCc4ccccc4)[C@@H]2N3C)cc1OC	11000	97
CCCCCCNC(=O)Oc1ccc2c(c1)[C@]1(C)CCN(CCc3ccccc3)[C@@H]1N2C	970	14
CCCCc1ccc(NC(=O)Oc2ccc3c(c2)[C@]2(C)CCN(CCc4ccccc4)[C@@H]2N3C)cc1	48000	980
CN1c2ccc(OC(=O)Nc3ccc(Cl)cc3)cc2[C@]2(C)CCN(CCc3ccccc3)[C@H]12	> 100000	370
CN1c2ccc(OC(=O)Nc3ccc([N+](=O)[O-])cc3)cc2[C@]2(C)CCN(CCc3ccccc3)[C@H]12	> 100000	6700
CN1c2ccc(OC(=O)Nc3ccc(Oc4ccccc4)cc3)cc2[C@]2(C)CCN(CCc3ccccc3)[C@H]12	> 100000	2000
CN1c2ccc(OC(=O)NCCc3ccccc3)cc2[C@]2(C)CCN(CCc3ccccc3)[C@H]12	450	16
CN1c2ccc(OC(=O)NCc3ccccc3)cc2[C@]2(C)CCN(CCc3ccccc3)[C@H]12	180	6.6
CCCCCCOc1ccc(NC(=O)Oc2ccc3c(c2)[C@]2(C)CCN(CCc4ccccc4)[C@@H]2N3C)cc1	> 100000	1400
CN1c2ccc(OC(=O)Nc3ccc(C(C)(C)C)cc3)cc2[C@]2(C)CCN(CCc3ccccc3)[C@H]12	15000	430
CC(=O)c1ccc(NC(=O)Oc2ccc3c(c2)[C@]2(C)CCN(CCc4ccccc4)[C@@H]2N3C)cc1	> 100000	5900
CNC(=O)Oc1ccc2c(c1)[C@]1(C)CCN(CCc3ccccc3)[C@@H]1N2C	170	10
CN1c2ccc(OC(=O)NC3CCCCC3)cc2[C@]2(C)CCN(CCc3ccccc3)[C@H]12	5600	22
CN1c2ccc(OC(=O)NCC3CCCCC3)cc2[C@]2(C)CCN(CCc3ccccc3)[C@H]12	2500	1.8
CN1c2ccc(OC(=O)Nc3ccc(-c4ccccc4)cc3)cc2[C@]2(C)CCN(CCc3ccccc3)[C@H]12	> 100000	1100
CN(C)c1ccc(NC(=O)Oc2ccc3c(c2)[C@]2(C)CCN(CCc4ccccc4)[C@@H]2N3C)cc1	> 100000	79
CN1c2ccc(OC(=O)Nc3ccc4ccccc4c3)cc2[C@]2(C)CCN(CCc3ccccc3)[C@H]12	44000	580
CN1c2ccc(OC(=O)Nc3ccccc3)cc2[C@]2(C)CCN(CCc3ccccc3)[C@H]12	1600	340
CNC(=O)Oc1ccc2c(c1)[C@]1(C)CCN(C)[C@@H]1N2C [PHYSOSTIGMINE]	40	280
CC(C)c1ccc(NC(=O)Oc2ccc3c(c2)[C@]2(C)CCN(CCc4ccccc4)[C@@H]2N3C)cc1 [PHENETHYLCYMSERINE]	> 100000	540

Source: ChEMBL document CHEMBL1154942, “Design, synthesis and evaluation of carbamate-modified (-)-N(1)-phenethylnorphysostigmine derivatives as selective butyrylcholinesterase inhibitors” (Bioorg Med Chem Lett, 2010)
